Screens (PubChem BioAssay)
Hits are enriched below; roughly 2.6% of the tested compounds scored in any of these assays.
RAD54 inh = inhibitors of human RAD54 branch migration; Q92698; RAD54 Holliday junction branch migration, FAM/BHQ fluorescence; inhibition, % at 10.4 µM; actives 0.14% (n = 360,000); AID 602329;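 active means mean normalized replicate activity at least 40 and at least half of replicates scoring 40 or more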;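 further: inhibitors cause a drop in the FAM fluorescence signal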
AF4-AF9 inh = inhibitors of human MLL-AF4/AF9 interaction; P42568; AlphaScreen, biotin-AF4 peptide binding to FLAG-AF9; actives 0.47% (n = 350,000); inhibition, % at 10 µM; AID 651704;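 active means every replicate reaching a set inhibition limit, whatever the replicate mean, cut at about 25% in these data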
E-sel inducer = induces E-selectin expression in human endothelial cells | P16581 | HUVEC E-selectin immunofluorescence imaging; normalized: neutral wells 0, TNF-alpha wells 100 | activation, % at 7.58 µM | actives 0.37% (n = 260,000);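 active means mean E-selectin-positive cell signal at least 10% of the positive control, reached in at least 60% of replicates, without over 20% cell loss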
Target sequence (P16581 whole entry, looked up): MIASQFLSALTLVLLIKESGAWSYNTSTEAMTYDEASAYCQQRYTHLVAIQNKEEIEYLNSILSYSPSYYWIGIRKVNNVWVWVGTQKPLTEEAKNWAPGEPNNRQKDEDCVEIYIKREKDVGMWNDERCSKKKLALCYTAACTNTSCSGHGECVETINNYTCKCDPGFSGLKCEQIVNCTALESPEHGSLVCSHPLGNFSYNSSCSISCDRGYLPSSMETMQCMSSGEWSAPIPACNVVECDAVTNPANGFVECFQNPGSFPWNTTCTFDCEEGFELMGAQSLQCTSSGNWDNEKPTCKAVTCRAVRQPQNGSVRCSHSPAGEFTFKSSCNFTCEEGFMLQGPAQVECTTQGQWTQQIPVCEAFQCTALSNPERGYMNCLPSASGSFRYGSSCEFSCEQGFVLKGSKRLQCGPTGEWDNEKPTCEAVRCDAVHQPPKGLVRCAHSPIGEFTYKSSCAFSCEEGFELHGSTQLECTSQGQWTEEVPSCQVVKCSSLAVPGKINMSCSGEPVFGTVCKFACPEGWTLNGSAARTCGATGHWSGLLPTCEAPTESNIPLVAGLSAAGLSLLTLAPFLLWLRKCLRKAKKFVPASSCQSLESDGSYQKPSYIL
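assay system = HUVEC, human umbilical vein endothelial cells | input = 3,000 HUVEC seeded per well | medium = EGM-2 growth medium on 0.1% gelatin-coated wells | dosing = one compound dose added by pin transfer | signal = immunofluorescence imaging | read-out basis = % PE-positive cells | control set = TNF-alpha, DMSO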
RAD52 inh = blocks human RAD52 DNA annealing; actives 0.46% (n = 360,000); P43351; inhibition, % at 18.7 µM; recombinant RAD52 DNA annealing, FRET fluorescence;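 active means every replicate showing at least 50% inhibition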
rRNA inh HTS = selective bacterial rRNA inhibition in E. coli; actives 1.6% (n = 350,000); GFP signal change (wild-type ribosome), % (concentration not given with the values); E. coli WT GFP vs humanized-ribosome RFP mutants, fluorescence, 24 h; hits give low values; DMSO median 0, no signal -100;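 active means significant combined selectivity score with lowered wild-type GFP, culture density cut under 30%, mutant RFP and density less affected; inactive means any of these conditions unmet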
INS-1E GSIS act = GLuc luminescence reporter in INS-1E cells, primary screen for activators of glucose-dependent secretion of insulin; INS-1E GLuc reporter insulin secretion, 2-3 h; activation, % at 16.6 µM; actives 0.61% (n = 370,000); AID 743287;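 active means lowest replicate activation of at least 40%, so every replicate reaches that level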
Numbers stand for hits; n = inactive; x = no result shown.

SMILES	RAD54 inh	AF4-AF9 inh	E-sel inducer	RAD52 inh	rRNA inh HTS	INS-1E GSIS act
CNC(=O)COC(=O)c1cc(-c2ccccc2)nn1-c1ccccc1	n	n	n	n	-27.1	n
CCCC#Cc1ccc2c(c1)O[C@H](CN(C)S(=O)(=O)c1cccc(OC)c1)[C@@H](C)CN([C@H](C)CO)S2(=O)=O	x	x	n	x	n	n
CC1(C)CC[C@]2(C(=O)O)CC[C@]3(C)C(=CC[C@@H]4[C@@]5(C)CC[C@H](O[C@@H]6O[C@H](C(=O)O)[C@@H](O)[C@H](O[C@@H]7OC[C@H](O)[C@H](O)[C@H]7O)[C@H]6O)C(C)(C)[C@@H]5CC[C@]43C)[C@@H]2C1	n	n	n	n	n	200
Oc1cccc(C=NNc2ccccn2)c1	n	n	n	n	n	n
O=C(NC1CCCCC1)C(c1ccc(F)cc1)N(CCc1ccccc1)C(=O)CN1C(=O)c2ccccc2S1(=O)=O (centres undefined)	n	n	x	n	x	x
C[C@@H]1CN([C@@H](C)CO)C(=O)Cc2cc(NS(=O)(=O)c3cccs3)ccc2O[C@H]1CN(C)Cc1ccc(C(F)(F)F)cc1	n	n	n	n	n	n
CCn1cc(CN2CCCC(CNS(=O)(=O)c3ccc(OC)cc3)C2)cn1 (centres undefined)	n	n	n	n	n	n
O=C1CCCC2=C1C(c1ccc(Br)cc1)c1c([nH]c(=S)[nH]c1=O)N2 (centres undefined)	n	x	x	x	x	x
C[C@@H]1CN([C@H](C)CO)C(=O)c2cc(NC(=O)Cc3cn(C)c4ccccc34)ccc2O[C@@H]1CN(C)Cc1ccc(Cl)c(Cl)c1	n	n	n	n	n	n
CCc1ccccc1OCC(=O)NNCC(=O)Nc1cccc(C#N)c1	n	n	x	n	-19.5	n
COc1ccc(CCn2c(O)cc3nn(-c4nc5ccccc5s4)c(=O)c-3c2C)cc1	x	n	n	n	-18	n
Cc1ccc2nc(-c3ccc(NS(C)(=O)=O)cc3)cc(-c3ccccc3)c2c1	n	n	x	n	n	n
COc1ccc(CN(C)C[C@@H]2Oc3ccc(NC(=O)c4ccncc4)cc3C(=O)N([C@H](C)CO)C[C@H]2C)cc1	n	n	93	n	n	n
CC(C)NC(=O)N(C)C[C@H]1Oc2ncc(C#Cc3ccccc3F)cc2C(=O)N([C@@H](C)CO)C[C@@H]1C	n	n	n	n	n	n
O=S(=O)(NCc1csc(-c2cccs2)n1)c1ccc(Cl)cc1	n	n	52	n	n	n
COc1ccc(NC(=O)Nc2cccc3c2O[C@H](CN(C)S(=O)(=O)c2ccc(C)cc2)[C@H](C)CN([C@H](C)CO)C3=O)cc1	n	n	n	n	n	n
CN1C(=O)c2cc(NC(=O)NC3CCCC3)ccc2OC[C@H]2O[C@H](CC(=O)O)CC[C@H]21	n	n	n	n	n	n
C=CCNc1nc(NCc2ccco2)nc(OCC)n1	n	x	x	x	x	58
CCCNC(=O)C[C@H]1CC[C@@H]2[C@H](COc3ccc(NC(=O)NCC)cc3C(=O)N2C)O1	n	n	n	n	n	n
C[C@H](NC(=O)C[C@@H]1CC[C@H]2[C@@H](COC[C@H](O)CN2Cc2cc(F)ccc2F)O1)c1ccccc1	n	n	n	n	n	n
Cc1ccc(CNC(=O)C2CCN(S(=O)(=O)c3ccc4c(c3)CC(C)N4C(=O)C3CC3)CC2)cc1 (centres undefined)	n	n	x	n	-28	n
C[C@H]1CN([C@@H](C)CO)S(=O)(=O)c2ccc(C3=CCCC3)cc2O[C@H]1CN(C)C(=O)c1ccccn1	n	n	n	n	n	n
CN(/N=C/c1cc(Cl)ccc1O)C1=NS(=O)(=O)c2ccccc21	n	n	n	n	-21.2	n
COc1ccc2c3c([nH]c2c1)[C@@H](CO)N(C(=O)C1CCC1)CC31CCN(Cc2cccc(F)c2)CC1	x	x	n	n	n	n
Cc1cc(N2CCOCC2)nc2ccc(NC(=S)NCCC(C)C)cc12	n	n	n	n	n	n
SMILES	RAD54 inh	AF4-AF9 inh	E-sel inducer	RAD52 inh	rRNA inh HTS	INS-1E GSIS act
COc1cc2c(cc1OC)CN(C(=O)c1ccc(S(=O)(=O)N3CCCC3)cc1)CC2	x	n	n	n	n	x
O=C(C1CC1)N1C[C@@H]2[C@H](c3ccccc31)[C@H](CO)N2C(=O)c1ccccn1	n	x	n	n	n	n
Cc1cccc(-c2ccc(C3[C@H]4CNC[C@@H]3N4C(=O)Nc3ccccc3Cl)cc2)c1 (some centres undefined)	x	x	n	x	n	n
Cc1cc(=O)oc2c3c(cc(OCC(=O)N[C@@H](Cc4ccccc4)C(=O)O)c12)OC(C)(C)CC3	n	n	x	n	-31	n
CC(/C=C/c1ccc(O)cc1)=NNc1ccccc1	n	n	n	n	-21	n
Cc1cccc(N2CCN(C(=O)c3ccc4nc[nH]c4c3)CC2)c1C	n	n	n	n	n	n
Cc1ccc(S(=O)(=O)Nc2cc(-c3ccccc3)nn2C)cc1Cl	n	n	53	n	n	n
COc1ccc(/C=C/C(=O)O)cc1COc1cccc(C)c1	x	x	n	x	x	47.0
COc1ccc2c3c([nH]c2c1)[C@@H](CO)N(Cc1nccs1)CC31CCN(Cc2cncnc2)CC1	x	n	n	50.4	n	n
CCS(=O)(=O)Nc1ccc2c(c1)C(=O)N(C)C[C@H](OC)[C@H](C)CN(C(=O)c1ccc3c(c1)OCO3)[C@@H](C)CO2	n	n	n	n	n	n
C[C@@H]1CCCCO[C@H](CN(C)Cc2ccccc2)[C@@H](C)CN([C@@H](C)CO)C(=O)c2cc(NS(=O)(=O)c3ccc(Cl)cc3)ccc2O1	n	n	x	64	n	n
C[C@]12CCC(=O)N1CCc1c2[nH]c2ccccc12	n	n	x	n	x	x
CCC(=O)N1CC2(CCN(Cc3ccccc3Cl)CC2)c2c([nH]c3cc(OC)ccc23)[C@H]1CO	x	n	n	n	n	n
COc1ccc2c3c(n(C)c2c1)[C@H](CO)N(C(=O)C1CC1)CC31CN(Cc2ccccc2OC)C1	x	29	n	n	n	n
Cc1cccc(S(=O)(=O)N[C@H]2CC[C@H](CCNC(=O)Nc3cc(F)ccc3F)O[C@@H]2CO)c1	n	n	n	n	n	n
Cc1ccc(-c2nnc(NC(=O)c3ccco3)o2)c(C)c1	n	n	n	n	-24	n
CC(=O)c1c(C)[nH]c(C(=O)COC(=O)c2cc(S(=O)(=O)N(C)c3ccccc3)ccc2Cl)c1C	x	n	n	n	-28	n
CN(C)c1ccc(/C=C/c2cccc[n+]2[O-])cc1	n	n	x	n	n	x
Cc1ccc(S(=O)(=O)N(C)C[C@H]2Oc3c(NS(=O)(=O)c4ccc(Cl)cc4)cccc3C(=O)N([C@@H](C)CO)C[C@@H]2C)cc1	n	n	n	n	n	n
O/N=C\c1ccccc1Oc1ccc(F)cc1	x	n	x	n	-25	n
O=C(NC1CCCc2c1cnn2-c1ccc(F)cc1F)c1ccccc1N1CCOCC1 (centres undefined)	n	n	n	n	-29.4	n
CC(C)NC(=O)N(C)C[C@H]1Oc2ccc(NC(=O)CCN3CCOCC3)cc2C(=O)N([C@@H](C)CO)C[C@@H]1C	n	n	n	n	n	n
